Data on 3 compounds can be found in ChEMBL document CHEMBL1136911, “6,7-Dihydro-5H-pyrrolo[1,2-a] imidazoles as potent and selective alpha1A adrenoceptor partial agonists” (Bioorg Med Chem Lett, 2009).

Series [1] can be described thus: (§1) Apparent permeability from apical to basolateral side of MDCK cells expressing MDR1. The format is ADME, cell-based, Canis lupus familiaris. As to conditions: dog, MDCK-MDR1; call rule not given here. Put shortly: (§2)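 MDCK cells expressing P-glycoprotein (mdr-1); transcellular flux measured at 10 µM substrate in the apical-to-basolateral and basolateral-to-apical directions, reported as Papp ×10^-6 cm s^-1.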

The nature of series [2]: (§3) Apparent permeability from basolateral to apical side of MDCK cells expressing MDR1. The format is ADME, cell-based, Canis lupus familiaris. The following applies: dog, MDCK-MDR1. Put shortly:
as §2

Series [3] addresses T1, Alpha-1A adrenergic receptor (Homo sapiens, UniProt P35348).
T1 sequence (P35348 whole entry): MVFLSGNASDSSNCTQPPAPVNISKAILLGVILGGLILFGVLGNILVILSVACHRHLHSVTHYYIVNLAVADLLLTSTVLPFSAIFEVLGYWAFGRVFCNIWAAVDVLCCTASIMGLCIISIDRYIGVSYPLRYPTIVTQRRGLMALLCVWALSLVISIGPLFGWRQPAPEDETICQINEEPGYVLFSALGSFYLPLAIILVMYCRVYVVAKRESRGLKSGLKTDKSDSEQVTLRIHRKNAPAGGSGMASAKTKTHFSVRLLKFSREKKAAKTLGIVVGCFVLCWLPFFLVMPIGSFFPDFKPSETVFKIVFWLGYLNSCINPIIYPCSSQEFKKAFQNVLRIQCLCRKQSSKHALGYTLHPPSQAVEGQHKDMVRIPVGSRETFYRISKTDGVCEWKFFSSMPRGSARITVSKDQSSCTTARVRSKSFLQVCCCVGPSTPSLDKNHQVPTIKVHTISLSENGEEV
Nature of the series: Agonist activity at human adrenergic alpha1A receptor expressed in CHO cells assessed as calcium mobilization by FLIPR. It is filed as functional, cell-based. In general terms: Calcium assays in cells follow changes in intracellular calcium, usually with a dye or a luminescent sensor.

Series [4] has as its target T2, Alpha-1D adrenergic receptor (Homo sapiens, UniProt P25100).
T2 sequence (P25100 whole entry): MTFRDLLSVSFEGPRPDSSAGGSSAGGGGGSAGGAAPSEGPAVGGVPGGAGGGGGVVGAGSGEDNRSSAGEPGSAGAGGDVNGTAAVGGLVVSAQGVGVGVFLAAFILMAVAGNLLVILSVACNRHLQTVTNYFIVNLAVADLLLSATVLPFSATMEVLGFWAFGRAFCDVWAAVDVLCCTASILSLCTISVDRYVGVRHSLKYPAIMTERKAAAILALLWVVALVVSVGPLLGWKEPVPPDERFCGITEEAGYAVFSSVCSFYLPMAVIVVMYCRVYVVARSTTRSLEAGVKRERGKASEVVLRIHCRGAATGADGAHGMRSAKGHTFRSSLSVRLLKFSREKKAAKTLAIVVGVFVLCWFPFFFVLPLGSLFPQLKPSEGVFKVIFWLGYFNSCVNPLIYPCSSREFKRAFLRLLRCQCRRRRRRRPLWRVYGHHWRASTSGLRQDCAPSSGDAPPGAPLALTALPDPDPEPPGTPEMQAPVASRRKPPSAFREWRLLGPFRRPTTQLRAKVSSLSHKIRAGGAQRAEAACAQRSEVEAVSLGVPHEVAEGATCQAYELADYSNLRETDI
Put plainly: Agonist activity at human adrenergic Alpha-1D receptor expressed in CHO cells assessed as calcium mobilization by FLIPR. It is filed as functional, cell-based. In outline:
(§4)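 Human alpha1B (clone 11) or alpha1D (clone 23) receptor stably expressed in Chinese hamster ovary cells; receptor activation read as Gq-coupled calcium mobilisation with a calcium-sensitive fluorescent dye on FLIPR. Eleven-point concentration-response curves; Emax given as percent of the response to 10 µM phenylephrine. Values are geometric means of at least two experiments.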

Series [5] in a line: Intrinsic clearance in human liver microsomes. It is filed as ADME, Microsome.
The target of series [6] is T3, Alpha-2A adrenergic receptor (Homo sapiens, UniProt P08913).
T3 sequence (P08913 whole entry): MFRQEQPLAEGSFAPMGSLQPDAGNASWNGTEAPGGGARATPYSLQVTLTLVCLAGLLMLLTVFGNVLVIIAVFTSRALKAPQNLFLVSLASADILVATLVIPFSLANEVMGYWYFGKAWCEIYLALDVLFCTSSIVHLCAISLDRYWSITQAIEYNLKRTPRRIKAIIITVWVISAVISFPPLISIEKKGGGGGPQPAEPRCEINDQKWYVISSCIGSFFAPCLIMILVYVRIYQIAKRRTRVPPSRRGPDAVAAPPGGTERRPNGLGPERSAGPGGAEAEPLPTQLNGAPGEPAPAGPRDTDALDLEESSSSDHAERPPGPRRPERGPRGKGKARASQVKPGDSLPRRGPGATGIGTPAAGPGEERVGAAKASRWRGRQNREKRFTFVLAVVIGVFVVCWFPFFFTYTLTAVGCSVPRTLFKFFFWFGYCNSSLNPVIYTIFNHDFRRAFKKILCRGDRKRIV
Nature of the series: Inhibition of adrenergic alpha2A receptor.

Series [7] addresses T4, Alpha-1B adrenergic receptor (Homo sapiens) (UniProt P35368).
T4 sequence (whole entry): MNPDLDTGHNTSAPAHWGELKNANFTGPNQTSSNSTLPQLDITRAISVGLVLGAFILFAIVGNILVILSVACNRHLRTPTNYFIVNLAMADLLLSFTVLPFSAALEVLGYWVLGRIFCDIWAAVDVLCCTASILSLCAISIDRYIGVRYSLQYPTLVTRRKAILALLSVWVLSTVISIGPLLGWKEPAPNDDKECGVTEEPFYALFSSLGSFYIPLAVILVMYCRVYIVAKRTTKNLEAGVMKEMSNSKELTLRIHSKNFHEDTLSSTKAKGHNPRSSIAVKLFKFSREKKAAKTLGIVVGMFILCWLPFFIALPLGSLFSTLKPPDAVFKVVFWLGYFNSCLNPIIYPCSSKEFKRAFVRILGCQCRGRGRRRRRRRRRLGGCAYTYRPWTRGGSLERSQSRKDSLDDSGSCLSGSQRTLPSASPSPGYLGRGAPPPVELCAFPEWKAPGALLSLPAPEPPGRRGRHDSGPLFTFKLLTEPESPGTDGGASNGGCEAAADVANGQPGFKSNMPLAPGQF
Put plainly: Agonist activity at human adrenergic Alpha-1B receptor expressed in CHO cells assessed as calcium mobilization by FLIPR relative to 10 uM phenylephrine. The format is functional, cell-based. In outline: (§5)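 Human α1B (clone 11) and α1D (clone 23) receptors each expressed in Chinese hamster ovary cells. Gq-coupled receptor activation read as intracellular calcium rise with a calcium-sensitive fluorescent dye on FLIPr. Eleven-point concentration-response curves; Emax expressed as percent of the 10 µM phenylephrine response. Values are geometric means of at least two experiments.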

Series [8] has as its target T5, Alpha-1D adrenergic receptor (Homo sapiens) (UniProt P25100).
T5 sequence (whole entry): T2 sequence (P25100 whole entry)
Nature of the series: Agonist activity at human adrenergic Alpha-1D receptor expressed in CHO cells assessed as calcium mobilization by FLIPR relative to 10 uM phenylephrine. The format is functional, cell-based. Put shortly:
as §5

The target in series [9] is T6, Alpha-1B adrenergic receptor (Homo sapiens, UniProt P35368).
T6 sequence (P35368 whole entry): T4 sequence (whole entry)
Put plainly: Agonist activity at human adrenergic Alpha-1B receptor expressed in CHO cells assessed as calcium mobilization by FLIPR. The format is functional, cell-based. Put shortly:
as §4

Series [10] is described as follows: Lipophilicity, log D at pH 7.4. As to conditions: buffer.
Series [11] has as its target T7, CYP1A2 (Homo sapiens, UniProt P05177).
T7 sequence (P05177 whole entry): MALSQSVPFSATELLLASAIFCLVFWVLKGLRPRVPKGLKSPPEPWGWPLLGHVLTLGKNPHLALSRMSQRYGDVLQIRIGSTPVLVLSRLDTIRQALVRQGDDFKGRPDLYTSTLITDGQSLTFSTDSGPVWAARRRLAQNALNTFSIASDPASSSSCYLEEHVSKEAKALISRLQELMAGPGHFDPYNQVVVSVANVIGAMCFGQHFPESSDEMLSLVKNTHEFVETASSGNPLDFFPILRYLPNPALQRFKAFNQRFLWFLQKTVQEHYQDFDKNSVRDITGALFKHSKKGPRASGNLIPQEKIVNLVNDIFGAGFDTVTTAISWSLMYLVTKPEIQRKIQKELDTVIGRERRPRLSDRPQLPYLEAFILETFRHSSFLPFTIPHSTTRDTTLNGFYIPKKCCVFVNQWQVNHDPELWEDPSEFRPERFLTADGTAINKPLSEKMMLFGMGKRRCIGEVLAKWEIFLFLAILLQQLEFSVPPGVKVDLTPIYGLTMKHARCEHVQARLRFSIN
Put plainly: Inhibition of CYP1A2 at 3 uM. It is filed as ADME.

Series [12] deals with CYP2D6 (Homo sapiens, UniProt P10635). Nature of the series: Inhibition of CYP2D6 at 3 uM. It is filed as ADME.
For series [13], the target named is CYP2C9 (Homo sapiens, UniProt P11712). Nature of the series: Inhibition of CYP2C9 at 3 uM. The format is ADME.
For series [14], the target named is Voltage-gated inwardly rectifying potassium channel KCNH2 (Homo sapiens, UniProt Q12809). Nature of the series: Inhibition of human ERG up to 22 uM.
The target of series [15] is CYP3A4 (Homo sapiens, UniProt P08684). Put plainly: Inhibition of CYP3A4 at 3 uM. The format is ADME.
The test system of series [16] is MDCK. The series is described as §1. As to conditions: dog, mdck. It is filed as ADME, cell-based, Canis lupus familiaris. In outline:
as §2

For series [17], the system named is MDCK. Described as §3. It is filed as ADME, cell-based, Canis lupus familiaris. The following applies: dog, mdck. In outline: as §2

SMILES strings stand for the structures. Bounds are passed on as bounds.

Voltage-gated inwardly rectifying potassium channel KCNH2, sequence (Q12809 whole entry): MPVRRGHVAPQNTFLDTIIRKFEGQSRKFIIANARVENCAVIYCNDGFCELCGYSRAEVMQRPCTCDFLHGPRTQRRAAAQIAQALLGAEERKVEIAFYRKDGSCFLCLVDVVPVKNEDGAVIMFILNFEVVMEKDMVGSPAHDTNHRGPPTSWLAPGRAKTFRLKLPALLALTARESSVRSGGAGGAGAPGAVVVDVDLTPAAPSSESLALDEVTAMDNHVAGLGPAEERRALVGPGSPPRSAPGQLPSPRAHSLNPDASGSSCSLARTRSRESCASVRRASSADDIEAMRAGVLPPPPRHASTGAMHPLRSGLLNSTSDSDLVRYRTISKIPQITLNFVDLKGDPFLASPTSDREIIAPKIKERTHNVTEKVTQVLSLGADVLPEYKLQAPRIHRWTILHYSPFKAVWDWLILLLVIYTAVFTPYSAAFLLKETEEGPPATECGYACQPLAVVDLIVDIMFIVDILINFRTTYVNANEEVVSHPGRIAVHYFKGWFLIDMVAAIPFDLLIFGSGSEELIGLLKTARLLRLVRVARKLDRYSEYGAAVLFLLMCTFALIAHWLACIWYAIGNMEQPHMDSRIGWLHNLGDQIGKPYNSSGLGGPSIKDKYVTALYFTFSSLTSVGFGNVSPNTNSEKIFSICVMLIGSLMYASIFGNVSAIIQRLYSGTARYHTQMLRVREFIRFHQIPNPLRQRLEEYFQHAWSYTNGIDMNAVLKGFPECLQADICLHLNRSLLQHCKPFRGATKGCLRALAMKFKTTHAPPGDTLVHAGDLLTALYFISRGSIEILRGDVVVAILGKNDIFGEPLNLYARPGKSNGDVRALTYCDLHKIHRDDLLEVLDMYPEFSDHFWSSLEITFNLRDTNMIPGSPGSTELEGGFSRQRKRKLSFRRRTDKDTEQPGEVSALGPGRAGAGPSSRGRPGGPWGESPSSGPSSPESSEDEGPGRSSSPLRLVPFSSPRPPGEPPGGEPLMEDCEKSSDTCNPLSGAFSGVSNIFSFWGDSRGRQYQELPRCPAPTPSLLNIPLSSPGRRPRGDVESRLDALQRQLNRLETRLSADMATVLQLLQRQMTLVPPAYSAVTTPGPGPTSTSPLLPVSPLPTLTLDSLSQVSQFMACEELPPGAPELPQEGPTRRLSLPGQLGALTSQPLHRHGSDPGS
CYP2D6, sequence (P10635 whole entry): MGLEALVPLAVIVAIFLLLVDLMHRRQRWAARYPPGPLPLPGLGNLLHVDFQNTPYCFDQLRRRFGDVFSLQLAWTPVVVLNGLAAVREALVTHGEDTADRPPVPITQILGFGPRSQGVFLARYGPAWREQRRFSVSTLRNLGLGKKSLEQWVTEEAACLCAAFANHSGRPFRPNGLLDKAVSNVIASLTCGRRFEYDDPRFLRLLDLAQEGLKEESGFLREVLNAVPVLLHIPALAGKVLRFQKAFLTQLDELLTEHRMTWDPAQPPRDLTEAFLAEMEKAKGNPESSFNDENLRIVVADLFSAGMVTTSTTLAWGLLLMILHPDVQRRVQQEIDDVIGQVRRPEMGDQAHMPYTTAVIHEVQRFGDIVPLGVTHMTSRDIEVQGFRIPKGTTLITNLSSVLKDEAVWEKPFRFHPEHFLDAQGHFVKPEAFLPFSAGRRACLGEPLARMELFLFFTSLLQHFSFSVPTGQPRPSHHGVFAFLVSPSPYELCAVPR
CYP2C9, sequence (P11712 whole entry): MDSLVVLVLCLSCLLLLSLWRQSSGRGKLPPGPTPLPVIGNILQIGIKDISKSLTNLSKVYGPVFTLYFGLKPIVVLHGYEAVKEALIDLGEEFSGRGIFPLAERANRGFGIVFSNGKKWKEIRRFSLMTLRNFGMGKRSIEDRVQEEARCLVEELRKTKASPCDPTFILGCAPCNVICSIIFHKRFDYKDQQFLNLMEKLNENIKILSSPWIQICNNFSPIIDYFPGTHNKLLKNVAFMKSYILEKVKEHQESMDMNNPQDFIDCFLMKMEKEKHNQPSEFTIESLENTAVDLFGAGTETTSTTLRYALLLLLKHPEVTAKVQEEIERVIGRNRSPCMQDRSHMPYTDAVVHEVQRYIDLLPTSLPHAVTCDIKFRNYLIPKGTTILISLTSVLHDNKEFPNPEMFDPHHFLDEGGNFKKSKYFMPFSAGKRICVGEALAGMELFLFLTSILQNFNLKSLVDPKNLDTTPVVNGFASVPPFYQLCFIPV
CYP3A4, sequence (P08684 whole entry): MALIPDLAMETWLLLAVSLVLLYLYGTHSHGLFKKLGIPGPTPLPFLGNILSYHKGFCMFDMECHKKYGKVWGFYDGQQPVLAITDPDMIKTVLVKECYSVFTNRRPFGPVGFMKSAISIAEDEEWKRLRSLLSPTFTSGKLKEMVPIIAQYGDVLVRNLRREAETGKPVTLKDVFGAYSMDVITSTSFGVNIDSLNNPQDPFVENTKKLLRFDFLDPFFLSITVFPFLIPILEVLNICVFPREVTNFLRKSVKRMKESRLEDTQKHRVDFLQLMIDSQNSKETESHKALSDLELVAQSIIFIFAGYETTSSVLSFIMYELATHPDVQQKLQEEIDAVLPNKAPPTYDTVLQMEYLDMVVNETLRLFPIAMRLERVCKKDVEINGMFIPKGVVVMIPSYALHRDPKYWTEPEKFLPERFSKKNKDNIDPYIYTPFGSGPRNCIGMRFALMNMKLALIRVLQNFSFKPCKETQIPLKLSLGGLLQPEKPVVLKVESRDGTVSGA

One may read the Papp A→B as how fast a substance crosses the layer from the apical side. In general, Papp B→A refers to the apparent permeability from the basolateral to the apical side of a cell layer. The EC50 is the concentration at which the effect is half-maximal. What is called microsomal CLint is a measure of how fast metabolising enzymes remove a compound, apart from limits set by blood flow. Lower therefore signals greater metabolic stability. Usually Ki stands for the equilibrium dissociation constant of an inhibitor or competing ligand from its target. Lower therefore signals tighter binding. As a reminder, the Emax is the size of the effect at its maximum, as opposed to the concentration needed. Broadly, the logD is the decadic logarithm of the distribution of all forms, ionised or not, between an organic phase and buffer at a given pH. Consider `c1cncc(-c2ccccc2[C@@H]2Cc3nccn3C2)c1`, for which, in [1], the apical-to-basolateral permeability (Papp A→B) was 44 ×10⁻⁶ cm/s. For the same compound, in series [2], the basolateral-to-apical permeability (Papp B→A) stood at 47 ×10⁻⁶ cm/s. The values for the EC50 in [3], in series [4] and in series [9] were 1 nM, 119 nM and 760 nM, respectively. This compound returned an intrinsic metabolic clearance (microsomal CLint) in series [5] of 8 µL/min/mg. The compound also returned a Ki in series [6] of 991 nM. The maximal effect (Emax) in series [7] was determined as 54%; in series [8] it was 71%. The compound also gave a log distribution coefficient (logD) in [10] of 2.1.

Usually inhibition stands for the relative decrease from the control value, in per cent. Read a high inhibition as a strong effect. Regarding `Fc1ccc(-c2cncnc2)c(C2Cc3nccn3C2)c1` (centres undefined), the inhibition at 3 µM in series [11], in series [12], in series [13] and in series [15] was less than 10% throughout. The Papp A→B in series [1] was determined as 34 ×10⁻⁶ cm/s. Moreover, the apparent permeability from basolateral to apical (Papp B→A) in series [2] amounted to 39 ×10⁻⁶ cm/s. Besides, the values for the half-maximal effective concentration (EC50) in series [3], in series [4] and in [9] were 1 nM, greater than 2600 nM and greater than 10000 nM, respectively. In series [5], this compound gave an intrinsic clearance (microsomal CLint) of less than 8 µL/min/mg. Further, the Ki in series [6] was greater than 2780 nM. Moreover, in series [14], the “inhibition (INH)” value was “Not Active”. The compound further gave a pH-dependent lipophilicity (logD) in [10] of 1.3.

Usually Papp stands for the rate of passage across a membrane or cell layer, normalised by area and donor concentration. `COCc1c(Cl)ccc2c1CC[C@H]2c1ncc[nH]1`: the Papp is recorded as 40 ×10⁻⁶ cm/s in [16] and 36 ×10⁻⁶ cm/s in [17]. For the same compound, the EC50 in [4] was greater than 7000 nM; in [9] it was greater than 10000 nM. In [6], this compound displayed an inhibition constant Ki greater than 1700 nM. In [10], the logD stood at 2.6.
